# Laboratory results from PubChem BioAssay.
# Calls of active or inactive are those of the source.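 Rule for the calls, unless noted: active = GFP response above 150% of the DMSO level; inconclusive = fewer than 70 events counted for a yeast strain; inactive = the rest.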
# How the values were obtained:
# [1] = hit retest on RPL19A-GFP reporter strain – cell-based, S. cerevisiae, flow cytometry, cherry picks, mother/daughter gates, confirmation (AID 2270;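 active = GFP response below 50% of the DMSO control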); conditions: 3 h, at 10 µM, stronger effect = lower value, 100 = same GFP as DMSO wells
# [2] = yeast TOR pathway reporter LAP4-GFP change – cell-based, cherry picks, flow cytometry, mother/daughter gates, confirmation (AID 2271;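 active = GFP response above 150% of the DMSO control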;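 note: ratio of sample to DMSO plate mean so 100% equals DMSO level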); conditions: S. cerevisiae LAP4-GFP strain, 3 h, at 10 µM, stronger effect = higher value, 100 means same as DMSO control
# How it was run: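 Material – Alexa Fluor 633-labelled Saccharomyces cerevisiae GFP-fusion strain, single-plex · Incubation – compound exposure 3 h at 30 °C, end-over-end rotation · Measured by – GFP by flow cytometry · Measure – median GFP fluorescence as percent of plate-mean DMSO wells · Control set – positive rapamycin (400 ng/mL), negative DMSO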
# [3] = TOR pathway reporter MEP2-GFP, retest of hits – S. cerevisiae, flow cytometry GFP, cherry picks, confirmation (AID 2272;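 active = GFP response above 150% of the DMSO control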;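 note: ratio of well signal to plate DMSO mean so 100% equals DMSO level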); conditions: S. cerevisiae MEP2-GFP strain, 3 h, at 10 µM, stronger effect = higher value
# [4] = yeast AGP1-GFP fluorescence change, single-dose – cell-based, flow cytometry, S. cerevisiae, cherry picks, confirmation (AID 2273);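 note: median GFP channel fluorescence over the whole cell population gate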; conditions: S. cerevisiae AGP1-GFP strain, 3 h, at 10 µM
# [5] = TOR pathway CIT2 reporter hit retest – S. cerevisiae, GFP fusion, cherry picks, mother/daughter gates, confirmation (AID 2274); conditions: S. cerevisiae CIT2-GFP strain, flow cytometry, 3 h, at 10 µM, stronger effect = higher value
# [6] = measured here: daughter cell gate
# [7] = measured here: mother cell gate
# [8] = measured here: daughter cell gate response
# [9] = measured here: mother cell gate response
Structure (SMILES),GFP response vs DMSO [1],"GFP response vs DMSO [1, 6] [%]","GFP response vs DMSO [1, 7] [%]",GFP response relative to DMSO [2],"GFP response relative to DMSO [2, 8] [%]","GFP response relative to DMSO [2, 9] [%]",GFP response vs DMSO [3],"GFP response, % of DMSO [4]","GFP response, % of DMSO [5]","GFP response, % of DMSO [5, 6] [%]","GFP response, % of DMSO [5, 7] [%]"
CCCc1[nH]nc2c1C(c1ccccc1OCC)C(C#N)=C(N)O2 (configuration not stated),98.4% (inactive),99.5,98,99.8% (inactive),98.7,101,100% (inactive),102% (inactive),99.1% (inactive),96.5,98.7
O=C1c2ccsc2SCCN1Cc1ccc(Cl)cc1,93.6% (inactive),86,97,135% (inactive),128,144,91.3% (inactive),93.9% (inactive),82.2% (inactive),80.1,82.6
COc1ccccc1-c1nnc(NC(=O)c2ccc(S(=O)(=O)N3CCCC3)cc2)o1,102% (inactive),101,104,96.2% (inactive),98.7,97.2,102% (inactive),98% (inactive),107% (inactive),105,107
CCCCNC(=O)c1c(O)c2cccc3c2n(c1=O)CCC3,98.8% (inactive),98.4,99.8,97.4% (inactive),95.6,100,100% (inactive),100% (inactive),97.8% (inactive),96.5,97.7
Cc1ccccc1C(=O)NNC(=S)NC(=O)c1ccc(Cl)cc1Cl,104% (inactive),105,104,143% (inactive),124,140,118% (inactive),97.1% (inactive),101% (inactive),109,94.5
Cc1cc(NCCN2CCOCC2)n2nc(C)c(-c3ccc(Cl)cc3)c2n1,97.1% (inactive),97,95.8,106% (inactive),101,109,108% (inactive),98.4% (inactive),100% (inactive),99.3,99.3
CCOc1cccc(C(=O)Nc2ccc(NC(=O)c3cc4ccccc4o3)c(OC)c2)c1,96.2% (inactive),96.4,97.2,91.5% (inactive),91.2,90.8,98.3% (inactive),94.8% (inactive),103% (inactive),103,102
CCOC(=O)c1c(C)oc2c1c(C(c1cccnc1)N1CCOCC1)c(O)c1ccccc12 (configuration not stated),95% (inactive),98.5,89.6,203% (active),199,188,124% (inactive),104% (inactive),97.8% (inactive),109,86.3
N#CC(C(=O)NCc1ccccc1)c1nc2ccccc2nc1N1CCCC1 (configuration not stated),103% (inactive),102,104,114% (inactive),108,117,117% (inactive),99.6% (inactive),111% (inactive),108,109
NC(=O)CSCc1c(Cl)cccc1Cl,101% (inactive),100,101,105% (inactive),103,108,109% (inactive),97.2% (inactive),93.9% (inactive),94.8,92.3
Oc1ccc(/C=N/Nc2nc(-c3cccnc3)nc3ccccc23)c(O)c1,93.5% (inactive),95.3,94.6,83.8% (inactive),84.2,82.7,101% (inactive),101% (inactive),106% (inactive),108,105
Cc1cc(OCC(=O)Nc2ccc(S(=O)(=O)N3CCN(C)CC3)cc2)ccc1Br,98% (inactive),98.7,97.3,97.7% (inactive),99,97.4,101% (inactive),106% (inactive),101% (inactive),101,103
Cc1cc2ccccn2c1C(=O)c1ccc([N+](=O)[O-])o1,102% (inactive),106,94.6,195% (active),182,196,132% (inactive),109% (inactive),98.4% (inactive),106,87.8
c1ccc(-c2cccc(-c3ccccn3)n2)nc1,92.9% (inactive),82.8,96.9,258% (active),210,268,106% (inactive),89% (inactive),97.8% (inactive),87.2,100
CCOc1ccccc1NC(=O)c1nc(S(=O)(=O)Cc2cccc(C)c2)ncc1Cl,101% (inactive),100,101,101% (inactive),102,103,100% (inactive),101% (inactive),97.8% (inactive),96.5,98.7
COc1cccc(C(=O)Nc2ccccc2)c1,98.2% (inactive),97.4,96.7,106% (inactive),102,106,105% (inactive),95.2% (inactive),94% (inactive),93.6,92.6
CC(=O)c1ccccc1NCC(=O)Nc1ccc(C)cc1,96.3% (inactive),95,96,99.8% (inactive),98.2,101,103% (inactive),100% (inactive),93.4% (inactive),95.2,92.8
COc1ccc(-c2nn(-c3ccccc3)cc2C(=O)N/N=C/c2ccc([N+](=O)[O-])o2)cc1,103% (inactive),103,103,84.2% (inactive),92.5,92.1,100% (inactive),96.7% (inactive),113% (inactive),110,115
C/C(CC(=O)Nc1cc(C)ccn1)=N\NC(=O)c1cccc(F)c1,98.6% (inactive),97.5,98.7,97.4% (inactive),97.2,99.3,100% (inactive),94.1% (inactive),93.9% (inactive),94.8,93.4
CN1/C(=C\C(=O)c2cccc(S(=O)(=O)N3CCCCC3)c2)C(C)(C)c2ccccc21,96.8% (inactive),97.6,97.2,95.4% (inactive),97.6,94,100% (inactive),97.2% (inactive),98.3% (inactive),99.1,98.5
CCOc1ccc(S(=O)(=O)n2ccnc2C)cc1,99.7% (inactive),100,98.4,96.2% (inactive),97.2,98.3,102% (inactive),102% (inactive),104% (inactive),103,104
O=C(CSc1ccc(-c2ccccn2)nn1)N1CCCCC1,99.9% (inactive),100,99,101% (inactive),101,101,99.5% (inactive),103% (inactive),99.3% (inactive),100,96.8
CCC(=O)Nc1cccc(C(=O)/C=C/c2ccccc2)c1,102% (inactive),102,101,105% (inactive),102,106,109% (inactive),97.3% (inactive),97.3% (inactive),95.6,95.6
O=[N+]([O-])c1cccnc1S(=O)(=O)c1ccccc1,97.6% (inactive),94.7,96.2,114% (inactive),110,112,103% (inactive),102% (inactive),90.1% (inactive),88.4,89.5
Cc1ccc(/C=C/C(=O)c2ccccc2)cc1,97.4% (inactive),96.7,98.3,100% (inactive),102,99.5,99.5% (inactive),102% (inactive),102% (inactive),100,99.1
CCOC(=O)c1ccc(NC(=O)CCc2nc(-c3ccc(C)cc3)no2)cc1,101% (inactive),102,100,98.2% (inactive),99.1,98.4,107% (inactive),100% (inactive),91.5% (inactive),90.2,93.2
COc1ccccc1OCCCc1c(C)n[nH]c1C,119% (inactive),89.8,115,207% (active),104,205,130% (inactive),76.6% (inactive),114% (inactive),101,101
